Laboratory results as given in ChEMBL document CHEMBL3232850, “Anti-inflammatory labdane diterpenoids from Lagopsis supina” (J Nat Prod, 2014).
pIC50: −log10 of the molar value.

How the values were obtained:
[1] = Antiinflammatory activity in […] BV2 cells assessed as inhibition of LPS-induced nitric oxide production at 80 uM by Griess assay; type: functional; details: Mus musculus, BV-2
[2] = Antiinflammatory activity in […] BV2 cells assessed as inhibition of LPS-induced nitric oxide production by Griess assay; type: functional, cell-based; details: BV-2
Summary of the method: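 BV-2 microglial cells were stimulated with lipopolysaccharide, and NO production was measured by the Griess assay. Inhibition is reported as IC50 values in μM.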

[3] = Cytotoxicity against […] LPS-treated BV2 cells assessed as cell viability up to 80 uM after 24 hrs by MTT assay; type: cell-based; details: bv-2, 24 h

pIC50 [2] | Structure (SMILES) | inhibition at 80 µM [1] [%] | Activity [3]
 | CC(=O)O[C@@H]1[C@H](O)[C@@H](C)[C@](O)(CCc2ccoc2)[C@@]2(C)CCCC(C)(C)[C@H]12 | < 50 | 
 | CC(=O)O[C@@H]1[C@H](OC(C)=O)[C@@H](C)[C@](O)(CCc2ccoc2)[C@@]2(C)CCCC(C)(C)[C@H]12 | < 50 | 
 | CC(=O)O[C@@H]1[C@H](O)[C@@H](C)[C@]2(CC[C@]3(CO[C@@H](O)C3)O2)[C@@]2(C)CCCC(C)(C)[C@H]12 | < 50 | 
 | CC(=O)O[C@@H]1[C@H](O)[C@@H](C)[C@]2(CC[C@]3(CO[C@H](O)C3)O2)[C@@]2(C)CCCC(C)(C)[C@H]12 | < 50 | 
 | CC(=O)O[C@@H]1[C@H](O)[C@@H](C)[C@]2(CC[C@@]3(CO[C@H](O)C3)O2)[C@@]2(C)CCCC(C)(C)[C@H]12 | < 50 | 
 | CC(=O)O[C@@H]1[C@H](O)[C@@H](C)[C@]2(CC[C@@]3(CO[C@@H](O)C3)O2)[C@@]2(C)CCCC(C)(C)[C@H]12 | < 50 | 
4.79 | COC1C=C(CC[C@@]2(O)[C@H](C)[C@@H](O)[C@@H](OC(C)=O)[C@H]3C(C)(C)CCC[C@@]32C)C(=O)O1 (stereo not given in full) |  | Non-toxic
 | CCC(=O)C(OC(C)=O)[C@H]1C(C)(C)CCC[C@]1(C)C(=O)CCc1ccoc1 (stereo not given in full) | < 50 | 
4.46 | CCC(=O)C(OC(C)=O)[C@H]1C(C)(C)CCC[C@]1(C)C(=O)CCC1=CCOC1=O (stereo not given in full) |  | Non-toxic
 | CC1(C)CCC[C@@]2(C)C1=CC(=O)[C@](C)(O)[C@]2(O)CCc1ccoc1 | < 50 | 
 | CC(=O)O[C@H]1[C@@H](O)[C@H]2C(C)(C)CCC[C@]2(C)[C@@](O)(CCc2ccoc2)[C@@H]1C | < 50 | 
 | C[C@@H]1[C@@H](O)[C@@H](O)[C@H]2C(C)(C)CCC[C@]2(C)[C@@]1(O)CCc1ccoc1 | < 50 | 
4.83 | C[C@@H]1C(=O)C=C2C(C)(C)CCC[C@]2(C)[C@@]1(O)CCc1ccoc1 |  | Non-toxic
 | C[C@@H]1[C@@H](O)C(=O)[C@H]2C(C)(C)CCC[C@]2(C)[C@@]1(O)CCc1ccoc1 | < 50 | 
4.47 | CC1=C(CCc2ccoc2)[C@@]2(C)CCCC(C)(C)C2=CC1=O |  | Non-toxic

Structure (SMILES) | pIC50 [2] | inhibition at 80 µM [1] [%] | Activity [3]
O=c1c(O)c(-c2ccc(O)c(O)c2)oc2cc(O)cc(O)c12 [QUERCETIN] | 5.00 |  | 
